# Calls of active or inactive are those of the source.
# Key:
# Mus musculus [1] = test: Potency index, ratio of morphine AD50 to compound AD50 for analgesic activity in icv dosed ICR mouse assessed as inhibition of heat stimulus-induced tail flick response; assay type: functional
# Mus musculus [2] = species on record: Mus musculus; test: Potency index, ratio of morphine AD50 to compound AD50 for analgesic activity in ICR mouse assessed as inhibition of thermal stimulus-induced response by hot-plate test; assay type: functional
# Mus musculus [3] = test: Potency index, ratio of morphine AD50 to compound AD50 for analgesic activity in icv dosed ICR mouse assessed as inhibition of acetic acid-induced writhing response; assay type: functional
# Mus musculus [4] = test: Potency index, ratio of morphine AD50 to compound AD50 for analgesic activity in iv dosed ICR mouse assessed as inhibition of heat stimulus-induced tail flick response; assay type: functional
# Mus musculus [5] = test: Analgesic activity in icv dosed ICR mouse assessed as inhibition of heat stimulus-induced tail flick response measured for 30 to 60 mins; assay type: functional, organism-based
# Method in brief: (§1)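 Male ICR mice, 25-30 g. Peptide given icv (5 µl) over a dose range of 0.09-0.38 µg/mouse. Tail-flick latency was measured against noxious heat with a 10 s cutoff. Control latency was the mean of two pre-drug readings. Percent analgesia = (T1−T0)/(T2−T0)×100. For line 2, naloxone 1 mg/kg sc was given 10 min after the peptide. Mean ± SEM.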
# Mus musculus [6] = test: Analgesic activity in ICR mouse assessed as inhibition of heat stimulus-induced tail flick response at 0.38 ug, icv administered opiate antagonist naloxone at 10 mins post compound treatment measured for 30 to 60 mins; assay type: functional, organism-based; method in brief: as §1
# Mus musculus [7] = test: Analgesic activity in icv dosed ICR mouse assessed as inhibition of thermal stimulus-induced response by hot-plate test in presence of opiate antagonist naloxone; assay type: functional, organism-based
# Mus musculus [8] = test: Analgesic activity in ICR mouse assessed as inhibition of acetic acid-induced writhing response at 0.38 ug, icv administered 5 mins prior to acetic acid challenge measured for 15 mins; assay type: functional, organism-based
# Method in brief: (§2)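 Male ICR mice, 25-30 g. Peptide given icv (5 µl) 5 min before i.p. 0.6% acetic acid (0.1 ml/10 g body weight). Writhes counted over 15 min.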
# Mus musculus [9] = test: Analgesic activity in opiate antagonist naloxone-treated ICR mouse assessed as inhibition of acetic acid-induced writhing response at 0.38 ug, icv administered 5 mins prior to acetic acid challenge measured for 15 mins; assay type: functional, organism-based; method in brief: as §2
# Mus musculus [10] = test: Analgesic activity in iv dosed ICR mouse assessed as inhibition of heat stimulus-induced tail flick response measured for 20 to 30 mins; assay type: functional, organism-based
# Method in brief: (§3)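 Male ICR mice, 25-30 g. Peptide given iv via the tail vein at 9.4, 18.8 or 28.2 mg/kg. Tail-flick latency to heat with a 10 s cutoff. Percent analgesia calculated against the pre-drug control latency. For line 10, naloxone hydrochloride 1 mg/kg sc was given 5 min before 20.1 mg/kg peptide. Mean ± SEM.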
# Mus musculus [11] = test: Analgesic activity in opiate antagonist naloxone hydrochloride-treated ICR mouse assessed as inhibition of heat stimulus-induced tail flick response at 20.1 mg/kg, iv measured for 20 to 30 mins; assay type: functional, organism-based; parameters: dose 20.1 mg/kg; method in brief: as §3
# Mus musculus [12] = test: Analgesic activity in icv dosed ICR mouse assessed as inhibition of thermal stimulus-induced response by hot-plate test; assay type: functional, organism-based
# Method in brief: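 Male ICR mice, 25-30 g. Peptide given icv (5 µl). Hot-plate latency with a 60 s cutoff. Control latency was the mean of two pre-drug readings, with test latencies at various times after injection. Percent analgesia = (T1−T0)/(T2−T0)×100.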
# Mus musculus [13] = test: Analgesic activity in icv dosed ICR mouse assessed as 50% inhibition of heat stimulus-induced tail flick response measured for 60 to 90 mins; assay type: functional
# Method in brief: (§4)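 Male ICR mice, 25-30 g. Tail-flick latency to heat with a 10 s cutoff. A twofold increase in latency over the pre-drug control was the quantal criterion. AD50 with 95% confidence limits by Litchfield-Wilcoxon.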
# Mus musculus [14] = test: Analgesic activity in icv dosed ICR mouse assessed as 50% inhibition of thermal stimulus-induced response measured for 60 to 90 mins by hot-plate test; assay type: functional
# Method in brief: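 Male ICR mice, 25-30 g. Peptide given icv (5 µl). Hot-plate latency with a 60 s cutoff. A twofold increase over the control latency (mean of two pre-drug readings) was the quantal criterion. AD50 with 95% confidence limits by Litchfield-Wilcoxon.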
# Mus musculus [15] = test: Analgesic activity in icv dosed ICR mouse assessed as 50% inhibition of acetic acid-induced writhing response administered 5 mins prior to acetic acid challenge measured for 60 to 90 mins; assay type: functional
# Mus musculus [16] = test: Analgesic activity iv dosed ICR mouse assessed as 50% inhibition of heat stimulus-induced tail flick response measured for 60 to 90 mins; assay type: functional; method in brief: as §4
Compound,Ratio (Mus musculus [1]),Ratio (Mus musculus [2]),Ratio (Mus musculus [3]),Ratio (Mus musculus [4]),inhibition (Mus musculus [5]),inhibition (Mus musculus [6]),inhibition (Mus musculus [7]),inhibition (Mus musculus [8]),inhibition (Mus musculus [9]),inhibition (Mus musculus [10]),inhibition (Mus musculus [11]),inhibition (Mus musculus [12]),AD50 (Mus musculus [13]) [nmol],AD50 (Mus musculus [14]) [nmol],AD50 (Mus musculus [15]) [nmol],AD50 (Mus musculus [16]) [µmol/kg]
H-YGGFMTSEKSQTPLVTLFKNAIIKNAHKKGQ-OH,33,17.5,19.5,3.5,–,–,–,–,–,–,–,–,–,–,–,–
CC[C@H](C)[C@H](NC(=O)[C@H](C)NC(=O)[C@H](CC(N)=O)NC(=O)[C@H](CCCCN)NC(=O)[C@H](Cc1ccccc1)NC(=O)[C@H](CC(C)C)NC(=O)[C@@H](NC(=O)[C@@H](NC(=O)[C@H](CC(C)C)NC(=O)[C@@H]1CCCN1C(=O)[C@@H](NC(=O)[C@H](CCC(N)=O)NC(=O)[C@H](CO)NC(=O)[C@H](CCCCN)NC(=O)[C@H](CCC(=O)O)NC(=O)[C@H](CO)NC(=O)[C@@H](NC(=O)[C@H](CCSC)NC(=O)[C@H](Cc1ccccc1)NC(=O)CNC(=O)CNC(=O)[C@@H](N)Cc1ccc(O)cc1)[C@@H](C)O)[C@@H](C)O)C(C)C)[C@@H](C)O)C(=O)N[C@H](C(=O)N[C@@H](CCCCN)C(=O)N[C@@H](CC(N)=O)C(=O)N[C@@H](C)C(=O)N[C@@H](Cc1ccc(O)cc1)C(=O)N[C@@H](CCCCN)C(=O)N[C@@H](CCCCN)C(=O)NCC(=O)N[C@@H](CCC(=O)O)C(=O)O)[C@@H](C)CC,48.4,32.8,17.3,3.4,Dose-dependent effect,inactive,inactive,Active,inactive,Dose-dependent effect,inactive,Active,–,–,–,–
CN1CC[C@]23c4c5ccc(O)c4O[C@H]2[C@@H](O)C=C[C@H]3[C@H]1C5 [MORPHINE],–,–,–,–,–,–,–,–,–,–,–,–,0.026,0.031,0.026,3.32

# Source: ChEMBL document CHEMBL3244038, “Synthesis and analgesic activity of human beta-endorphin” (1977)
